{
  "source": "paper PMC7115674",
  "about": "(Peptides, 2008)",
  "key": {"[1]": {"system": "severe acute respiratory syndrome (SARS) coronavious (CoV) protease", "details": "cited from earlier work"}, "hepatoma HepG2 cell line": {"system": "hepatoma HepG2 cell line", "details": "read-out: IC50, antiproliferative activity; cited from earlier work"}, "[2]": {"system": "a Helminthosporium species", "details": "in words; cited from earlier work"}, "[3]": {"system": "HIV-1 reverse transcriptase", "details": "cited from earlier work"}, "tumor cells [4]": {"system": "tumor cells", "details": "in words; cited from earlier work"}, "[5]": {"system": "Mycosphaerella arachidicola", "details": "in words; cited from earlier work"}, "mouse splenocytes [6]": {"system": "mouse splenocytes", "details": "toward mouse splenocytes; cited from earlier work"}, "fungal species [7]": {"system": "fungal species", "details": "in words; cited from earlier work"}, "HIV-1 integrase [8]": {"system": "HIV-1 integrase", "details": "cited from earlier work"}, "[9]": {"system": "breast cancer MCF-7 cell line", "details": "read-out: IC50, antiproliferative activity; cited from earlier work"}, "Fusarium oxysporum [10]": {"system": "Fusarium oxysporum", "details": "in words; cited from earlier work"}, "fungal species [11]": {"system": "fungal species", "test": "Antifungal activity, fungal species in general or not specified", "format": "cell-based", "details": "for antifungal activity: in words"}, "Fusarium oxysporum [12]": {"system": "Fusarium oxysporum", "test": "Antifungal activity, mycelial growth inhibition, Fusarium oxysporum", "format": "cell-based", "how_it_was_run": "(§1)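 Four doses of test peptide were mixed separately into potato dextrose agar at 45 °C and poured into small plates. Each plate then received an equal amount of mycelia, with a buffer-only control. After 72 h at 23 °C, colony area was measured. % inhibition = reduction in colony area relative to the control. IC50 was read from the % reduction versus concentration plot at 50% reduction.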"}, "[13]": {"system": "HIV-1 reverse transcriptase", "test": "HIV-1 reverse transcriptase inhibitory activity", "format": "biochemical", "details": "in words"}, "mouse splenocytes [14]": {"system": "mouse splenocytes", "test": "Mitogenic activity", "format": "cell-based", "details": "data not shown; Con A positive control"}, "Helminthosporium maydis": {"system": "Helminthosporium maydis", "test": "Antifungal activity, mycelial growth inhibition, Helminthosporium maydis", "format": "cell-based", "details": "read-out: IC50 of antifungal activity; potato dextrose agar, 23 °C, 72 h; 50% reduction in area of mycelial colony", "how_it_was_run": "as §1"}, "[15]": {"test": "Thermal and pH stability of antifungal activity", "format": "physicochemical", "details": "for thermostability: antifungal activity after thermal pretreatment", "how_it_was_run": "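Test peptide was pretreated at 0–100 °C for 10 min or at pH 0–3 and 10–14 for 30 min. Ions were also tested. Residual antifungal activity was then measured by the paper-disk assay on potato dextrose agar (2 μg peptide per disk, buffer control disk, 23 °C, 72 h), scoring inhibition crescents.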"}, "Valsa mali": {"system": "Valsa mali", "test": "Antifungal activity, mycelial growth inhibition, Valsa mali", "format": "cell-based", "details": "read-out: IC50 of antifungal activity; potato dextrose agar, 23 °C, 72 h; 50% reduction in area of mycelial colony", "how_it_was_run": "as §1"}, "[16]": {"system": "Mycosphaerella arachidicola", "test": "Antifungal activity, mycelial growth inhibition, Mycosphaerella arachidicola", "format": "cell-based", "how_it_was_run": "as §1"}, "[17]": {"system": "a Helminthosporium species", "test": "Antifungal activity, a Helminthosporium species", "format": "cell-based", "details": "in words", "how_it_was_run": "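Mycelial disk-diffusion assay on potato dextrose agar. After the colony developed, sterile paper disks (0.625 cm) were placed 1 cm from the colony rim. Each disk received test peptide (60 μg or 300 μg) in 20 mM PBS, pH 6.0, and buffer served as the control. Plates were incubated at 23 °C for 72 h and scored for crescents of inhibition around the disks.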"}, "[18]": {"system": "severe acute respiratory syndrome (SARS) coronavious (CoV) protease", "format": "biochemical"}, "trypsin [19]": {"system": "trypsin", "test": "Trypsin-inhibitory activity", "format": "biochemical"}, "tumor cells [20]": {"system": "tumor cells", "test": "Antiproliferative activity on tumor cells, line not specified", "format": "cell-based", "details": "in words", "how_it_was_run": "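MCF-7 breast cancer and HepG2 hepatoma cells were suspended in RPMI at 2 × 10^4 cells/ml, seeded and incubated for 24 h. Graded concentrations of test peptide in complete RPMI were added for 72 h. MTT (5 mg/ml stock in PBS) was added for 4 h, plates were centrifuged, formazan was dissolved in DMSO and absorbance read at 590 nm.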"}, "HIV-1 integrase [21]": {"system": "HIV-1 integrase", "test": "HIV-1 integrase inhibition", "format": "biochemical", "details": "data not shown"}, "trypsin [22]": {"system": "trypsin", "details": "in words; cited from earlier work"}, "[23]": {"details": "read-out: IC50 of antifungal activity, potato dextrose agar, 23 °C, 72 h, 50% reduction in area of mycelial colony"}},
  "note": "Entries after “also recorded” stand apart in the source; their conditions may differ. Like-named read-outs stand apart in the source and are kept apart here.",
  "data": [
    {"sequence": "ALSCGTVSGNLAACAGYV [B. campestris antifungal peptide]", "values": [
      {"measurement": "SARS proteinase inhibitory activity", "setting": "[1]", "result": "Neither kale nor B. campestris antifungal peptide demonstrated HIV-1 integrase inhibitory and SARS proteinase inhibitory activities"},
      {"measurement": "IC50", "setting": "hepatoma HepG2 cell line", "result": 5.8, "unit": "µM"},
      {"measurement": "antifungal activity toward a Helminthosporium species", "setting": "[2]", "result": "antifungal activity toward F. oxysporum, M. arachidicola and a Helminthosporium species"},
      {"measurement": "HIV-1 reverse transcriptase inhibitory activity", "setting": "[3]; in words", "result": "HIV-1 reverse transcriptase inhibitory activity"},
      {"measurement": "IC50", "setting": "[3]; read-out: IC50, HIV-1 reverse transcriptase inhibitory activity", "result": 4, "unit": "µM"},
      {"measurement": "antiproliferative activity toward tumor cells", "setting": "tumor cells [4]", "result": "antiproliferative activity toward tumor cells"},
      {"measurement": "antifungal activity toward M. arachidicola", "setting": "[5]", "result": "antifungal activity toward F. oxysporum, M. arachidicola"},
      {"measurement": "mitogenic activity", "setting": "mouse splenocytes [6]", "result": "devoid of mitogenic activity toward mouse splenocytes"},
      {"measurement": "antifungal activity", "setting": "fungal species [7]", "result": "with antifungal activity"},
      {"measurement": "HIV-1 integrase inhibitory activity", "setting": "HIV-1 integrase [8]", "result": "Neither kale nor B. campestris antifungal peptide demonstrated HIV-1 integrase inhibitory"},
      {"measurement": "IC50", "setting": "[9]", "result": 1.6, "unit": "µM"},
      {"measurement": "antifungal activity toward F. oxysporum", "setting": "Fusarium oxysporum [10]", "result": "antifungal activity toward F. oxysporum"}
    ]},
    {"sequence": "PEGPFQGPKATKPGDLAXQTWGGWXGQTPKY [kale antifungal peptide]", "values": [
      {"measurement": "antifungal potency compared with other antifungal proteins", "setting": "fungal species [11]; compared with antifungal proteins of refs 31, 32, 40", "result": "more potent than that of the antifungal proteins"},
      {"measurement": "antifungal activity", "setting": "fungal species [11]", "result": "broad spectrum of antifungal activity; also recorded: exhibit antifungal activity"},
      {"measurement": "antifungal activity", "setting": "fungal species [11]; listed as antifungal peptide", "result": "stable and broad-spectrum antifungal activity"},
      {"measurement": "antifungal activity toward F. oxysporum", "setting": "Fusarium oxysporum [12]; in words", "result": "antifungal activity toward F. oxysporum"},
      {"measurement": "IC50", "setting": "Fusarium oxysporum [12]; [23]", "result": 4.3, "unit": "µM"},
      {"measurement": "HIV-1 reverse transcriptase inhibitory activity", "setting": "[13]", "result": "HIV-1 reverse transcriptase inhibitory activity; also recorded: potent antiproliferative and HIV-1 reverse transcriptase inhibitory activities"},
      {"measurement": "mitogenic activity", "setting": "mouse splenocytes [14]", "result": "devoid of mitogenic activity"},
      {"measurement": "IC50", "setting": "Helminthosporium maydis", "result": 2.1, "unit": "µM"},
      {"measurement": "pH stability", "setting": "[15]; antifungal activity after pH pretreatment, in words", "result": "remarkable thermostability and pH stability"},
      {"measurement": "thermostability", "setting": "[15]; in words", "result": "remarkable thermostability"},
      {"measurement": "thermostability", "setting": "[15]; in words, listed as antifungal peptide", "result": "pronounced thermostability"},
      {"measurement": "acid pH range after which antifungal activity was retained", "setting": "[15]; pH, pretreatment 30 min, tested pH 0–3, paper disk assay, 2 μg peptide per disk", "result": "2–3"},
      {"measurement": "IC50", "setting": "Valsa mali", "result": 0.15, "unit": "µM"},
      {"measurement": "antifungal activity toward M. arachidicola", "setting": "[16]; in words", "result": "antifungal activity toward F. oxysporum, M. arachidicola"},
      {"measurement": "IC50", "setting": "[16]; [23]", "result": 2.4, "unit": "µM"},
      {"measurement": "antifungal activity toward a Helminthosporium species", "setting": "[17]", "result": "antifungal activity toward F. oxysporum, M. arachidicola and a Helminthosporium species"},
      {"measurement": "SARS proteinase inhibitory activity", "setting": "[18]", "result": "devoid of"},
      {"measurement": "trypsin inhibitory activity toward BAEE", "setting": "trypsin [19]; BAEE as substrate, tested up to 50 μM, detailed data not shown", "result": "lacked trypsin inhibitory activity"},
      {"measurement": "trypsin inhibitory activity toward casein", "setting": "trypsin [19]; casein as substrate, tested up to 10 μM, detailed data not shown", "result": "lacked trypsin inhibitory activity"},
      {"measurement": "trypsin inhibitory activity", "setting": "trypsin [19]; substrate not specified, in words", "result": "did not exhibit trypsin inhibitory activity"},
      {"measurement": "antiproliferative activity", "setting": "tumor cells [20]", "result": "demonstrated antiproliferative activity; also recorded: antiproliferative activity toward tumor cells; also recorded: potent antiproliferative"},
      {"measurement": "HIV-1 integrase inhibitory activity", "setting": "HIV-1 integrase [21]", "result": "devoid of"}
    ]},
    {"sequence": "SECLKEYGGDVGFGFCAPRIYPSFCVQRC [Brassica napus trypsin inhibitor]", "values": [
      {"measurement": "trypsin inhibitory activity", "setting": "trypsin [22]", "result": "manifest trypsin inhibitory activity"}
    ]}
  ]
}
